This is an account of results in ChEMBL document CHEMBL4321820, “Identification and Optimization of Mechanism-Based Fluoroallylamine Inhibitors of Lysyl Oxidase-like 2/3” (J Med Chem, 2019).

Series [1] concerns the target T1, Amine oxidase [copper-containing] 3 (Homo sapiens, UniProt Q16853).
T1 sequence (Q16853 whole entry): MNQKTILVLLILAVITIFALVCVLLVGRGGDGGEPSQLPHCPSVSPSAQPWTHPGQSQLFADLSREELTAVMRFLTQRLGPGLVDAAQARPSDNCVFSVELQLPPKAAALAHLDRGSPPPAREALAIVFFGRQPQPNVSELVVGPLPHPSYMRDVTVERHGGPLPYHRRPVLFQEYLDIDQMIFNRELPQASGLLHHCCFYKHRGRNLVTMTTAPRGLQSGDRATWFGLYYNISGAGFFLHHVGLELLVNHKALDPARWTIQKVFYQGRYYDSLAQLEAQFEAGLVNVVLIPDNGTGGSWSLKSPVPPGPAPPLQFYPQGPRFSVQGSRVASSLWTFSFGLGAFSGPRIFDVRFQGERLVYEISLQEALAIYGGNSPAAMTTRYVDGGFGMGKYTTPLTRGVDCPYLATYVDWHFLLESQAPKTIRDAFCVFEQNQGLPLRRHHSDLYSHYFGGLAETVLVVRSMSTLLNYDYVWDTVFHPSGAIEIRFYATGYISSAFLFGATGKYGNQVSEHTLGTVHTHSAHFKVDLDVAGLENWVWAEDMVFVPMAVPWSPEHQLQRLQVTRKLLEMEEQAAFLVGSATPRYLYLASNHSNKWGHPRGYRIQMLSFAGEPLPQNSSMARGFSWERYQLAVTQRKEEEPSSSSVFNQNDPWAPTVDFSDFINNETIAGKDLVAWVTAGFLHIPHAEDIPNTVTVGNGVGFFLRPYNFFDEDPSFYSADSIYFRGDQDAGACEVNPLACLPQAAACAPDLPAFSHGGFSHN
Kind of series: Substrate activity at recombinant human SSAO assessed as compound oxidation by measuring oxidative turnover at 30 uM measured for 40 mins by horseradish peroxidase-coupled amplex red reagent-based fluorometric assay relative to DMSO. Type of series: ADME. The gist of the method: (§1)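 Compound oxidation measured without substrate by peroxidase-coupled fluorometric read-out of resorufin formation over 40 min at 37 °C in HEPES buffer. Amplex Red 20 µM, HRP 4 U/ml, test compound at final 30 µM. Enzyme source was human recombinant SSAO or AOC4 from diluted dog serum. Benzylamine at 600 µM served as positive control. Signal is expressed relative to DMSO-only background, so a value near 1 means no turnover.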

Series [2] can be described thus: Substrate activity at AOC4 in dog serum assessed as compound oxidation by measuring oxidative turnover at 30 uM measured for 40 mins by horseradish peroxidase-coupled amplex red reagent-based fluorometric assay relative to DMSO. Type of series: ADME, cell-free, Canis lupus familiaris. The gist of the method: as §1
The target in series [3] is T2, Lysyl oxidase homolog 2 (Homo sapiens, UniProt Q9Y4K0).
T2 sequence (Q9Y4K0 whole entry): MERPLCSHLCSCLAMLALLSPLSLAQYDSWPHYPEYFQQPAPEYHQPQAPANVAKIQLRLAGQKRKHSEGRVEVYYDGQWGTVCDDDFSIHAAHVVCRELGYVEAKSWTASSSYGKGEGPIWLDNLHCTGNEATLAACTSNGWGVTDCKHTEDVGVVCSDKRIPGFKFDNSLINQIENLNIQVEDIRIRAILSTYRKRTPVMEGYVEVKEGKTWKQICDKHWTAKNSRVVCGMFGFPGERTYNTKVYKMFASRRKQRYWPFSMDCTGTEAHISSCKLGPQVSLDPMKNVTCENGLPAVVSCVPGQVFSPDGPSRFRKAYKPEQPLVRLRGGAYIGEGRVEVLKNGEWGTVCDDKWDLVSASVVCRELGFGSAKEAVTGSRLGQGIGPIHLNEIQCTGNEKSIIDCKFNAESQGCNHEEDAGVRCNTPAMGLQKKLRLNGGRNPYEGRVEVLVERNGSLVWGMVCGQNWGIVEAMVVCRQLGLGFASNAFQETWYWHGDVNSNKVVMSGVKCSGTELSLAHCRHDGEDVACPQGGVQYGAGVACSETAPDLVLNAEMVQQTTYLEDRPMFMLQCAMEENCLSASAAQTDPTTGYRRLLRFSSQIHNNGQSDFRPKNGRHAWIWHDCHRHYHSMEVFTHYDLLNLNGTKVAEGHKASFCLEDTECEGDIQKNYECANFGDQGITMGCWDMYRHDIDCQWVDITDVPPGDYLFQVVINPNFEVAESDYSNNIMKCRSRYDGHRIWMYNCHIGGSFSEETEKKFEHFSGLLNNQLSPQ
Kind of series: Inhibition of recombinant human C-terminal His-tagged […] (1-774 residues) expressed in mouse myeloma cells using putrescine as substrate preincubated with enzyme for 30 mins followed by substrate addition and measured every 2.5 mins for 30 mins by Amplex-Red oxidation assay. Particulars: read-out: pIC50 (converted). The gist of the method:
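LOXL2 enzyme preincubated with compound for 30 min at 37 °C, then Amplex Red (120 µM) / HRP (1.5 U/mL) mix containing 5 mM putrescine added. Buffer: 1.2 M urea, 50 mM sodium borate, pH 8.2. H2O2 fluorescence (ex 565/em 590) read every 2.5 min for 30 min at 37 °C; BAPN 100 µM as positive control; n≥2.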

In series [4] the target is T3, Protein-lysine 6-oxidase (Bos taurus, UniProt P33072).
T3 sequence (P33072 whole entry): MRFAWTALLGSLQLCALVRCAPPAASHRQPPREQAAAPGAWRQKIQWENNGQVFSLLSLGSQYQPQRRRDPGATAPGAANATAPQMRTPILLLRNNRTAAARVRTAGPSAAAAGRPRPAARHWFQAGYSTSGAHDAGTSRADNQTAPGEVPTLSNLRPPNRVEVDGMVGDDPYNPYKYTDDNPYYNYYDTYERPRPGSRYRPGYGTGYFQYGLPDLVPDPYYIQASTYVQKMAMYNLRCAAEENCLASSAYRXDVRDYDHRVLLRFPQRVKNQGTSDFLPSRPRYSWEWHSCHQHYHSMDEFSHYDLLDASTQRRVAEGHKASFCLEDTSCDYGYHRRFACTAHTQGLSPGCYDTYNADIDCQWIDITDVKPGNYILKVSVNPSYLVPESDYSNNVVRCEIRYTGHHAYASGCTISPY
Kind of series: Inhibition of LOX in bovine aorta using putrescine as substrate preincubated with enzyme for 30 mins followed by substrate addition and measured every 2.5 mins for 30 mins by Amplex-Red oxidation assay. Format: tissue-based. Particulars: read-out: pIC50 (converted). The method, boiled down:
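LOX extracted from calf aorta after PBS washing with 4 M urea/50 mM borate pH 8.2, concentrated on 10 kDa filters into 1.2 M urea/borate with protease inhibitors. Preincubated 30 min at 37 °C with compound, then Amplex Red/HRP with 10 mM putrescine; fluorescence read every 2.5 min for 30 min.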

The target of series [5] is T1, Amine oxidase [copper-containing] 3. As to the kind of experiment: Inhibition of recombinant human SSAO using benzylamine as substrate preincubated with enzyme for 30 mins followed by substrate addition and measured every 2.5 mins for 30 mins by Amplex-Red oxidation assay. Particulars: read-out: pIC50 (converted).

Consider `Cc1c(-c2cccc(S(=O)(=O)N(C)C)c2)c2ccc(C(=O)O)cc2n1C/C(F)=C/CN.Cl`, for which the “fold change (FC)” value stood at 1.1 in series [1] and 1 in series [2]. The results for the IC50 in series [3] and in series [4] were 501 nM and 15800 nM, respectively.

As for `CN(C)S(=O)(=O)c1ccc(NCc2cn(C/C(F)=C/CN)nn2)cc1.Cl`, the “fold change (FC)” value in series [1] is more than 4. Besides, the IC50 in series [3] was 20 nM; in series [4], 501 nM.

Turning to `Cc1c(-c2cccc(S(=O)(=O)N(C)C)c2)c2cc(O)ccc2n1C/C(F)=C/CN.Cl`, the figures for the “fold change (FC)” value in series [1] and in series [2] were 1 and 1.1, respectively. Further, the IC50 in series [3] was 50.1 nM; in series [4], 1260 nM.

For `Cc1c(-c2cccc(S(=O)(=O)N(C)C)c2)c2cccc(C(=O)N(C)C)c2n1C/C(F)=C/CN.Cl`, the “fold change (FC)” value is listed as 1.1 in series [1] and 1.4 in series [2]. Further, the IC50 is 3160 nM in series [3] and 20000 nM in series [4].

Take `C[C@H](NS(=O)(=O)c1ccc(OC/C(F)=C/CN)cc1)c1ccccc1`: the figures for the IC50 in series [5], in series [3] and in series [4] were more than 3160 nM, 316 nM and 398 nM, respectively.

In the case of `Cc1c(-c2cccc(S(=O)(=O)N(C)C)c2)c2ccc(C(=O)N(C)C)cc2n1C/C(F)=C/CN.Cl`, the entries for the “fold change (FC)” value in series [1] and in series [2] were 1 and 1.1, respectively. Further, the values for the IC50 in series [3] and in series [4] were 63.1 nM and 794 nM, respectively.

As for `Cc1c(-c2cccc(S(=O)(=O)N(C)C)c2)c2cc(NS(C)(=O)=O)ccc2n1C/C(F)=C/CN.Cl`, the “fold change (FC)” value in series [1] was 1; in series [2], 1.5. The IC50 in series [3] is 20 nM; in series [4] it was 1000 nM.

Regarding `Cc1c(-c2ccc(S(=O)(=O)N(C)C)cc2)c2ccccc2n1C/C(F)=C/CN.Cl`, in series [1], the “fold change (FC)” value is 2.8. For the same molecule, the IC50 in series [3] was 794 nM; in series [4], 3160 nM.

Consider `Cc1c(-c2cccc(S(=O)(=O)N(C)C)c2)c2cc(C(=O)N(C)C)ccc2n1C/C(F)=C/CN.Cl`, for which the “fold change (FC)” value in series [1] is 1.2; in series [2], 1. In addition, the IC50 in series [3] is 25.1 nM; in series [4], 1580 nM.

For `CN(C)C(=O)c1ccc(OCc2cn(C/C(F)=C/CN)nn2)cc1`, the IC50 is 794 nM in series [3] and 3160 nM in series [4].

On to `CS(=O)(=O)c1ccccc1OCc1cn(C/C(F)=C/CN)nn1`, for which the IC50 in series [3] is 2000 nM; in series [4], 3160 nM.

For the molecule `NC/C=C(\F)Cn1cc(COc2ccccc2)nn1`, the IC50 in series [3] was 316 nM; in series [4] it was 501 nM.

As to `CN(C)S(=O)(=O)c1ccc(Cc2cn(C/C(F)=C/CN)nn2)cc1.Cl`, the “fold change (FC)” value in series [1] is more than 4. Further, the IC50 was 12.6 nM in series [3] and 631 nM in series [4].

For the molecule `COc1ccc2c(c1)c(-c1cccc(S(=O)(=O)N(C)C)c1)c(C)n2C/C(F)=C/CN.Cl`, the “fold change (FC)” value in series [1] stood at 4.6; in series [2], 1.6. Further, the IC50 in series [3] is 79.4 nM; in series [4], 1580 nM.

Take `CN(C)S(=O)(=O)c1ccc(-c2cn(C/C(F)=C/CN)nn2)cc1.Cl`: the “fold change (FC)” value in series [1] was more than 4. Further, the IC50 was 126 nM in series [3] and 794 nM in series [4].

Turning to `CS(=O)(=O)c1ccc(OCc2cn(C/C(F)=C/CN)nn2)cc1`, the IC50 in series [3] is 200 nM; in series [4], 631 nM.

For `CS(=O)(=O)c1cccc(OCc2cn(C/C(F)=C/CN)nn2)c1`, the IC50 in series [3] is 794 nM; in series [4], 1000 nM.

For the molecule `Cc1c(-c2cccc(S(=O)(=O)N(C)C)c2)c2cc(-c3nnn[nH]3)ccc2n1C/C(F)=C/CN.Cl`, in series [2], the “fold change (FC)” value stood at 1. Further, the IC50 in series [3] was 126 nM; in series [4], 15800 nM.

Turning to `C[C@H](NS(=O)(=O)c1ccc(OC/C(F)=C\CN)cc1)c1ccccc1`, the IC50 in series [5] was 50.1 nM; in series [3], 2510 nM; in series [4], 2000 nM.

Regarding `Cc1c(-c2cccc(S(=O)(=O)N(C)C)c2)c2cc(S(C)(=O)=O)ccc2n1C/C(F)=C/CN.Cl`, the “fold change (FC)” value in series [1] and in series [2] was 1.3 throughout. The IC50 is 5.01 nM in series [3] and 398 nM in series [4].

For the molecule `Cc1c(-c2cccc(S(=O)(=O)N(C)C)c2)c2cc(Cl)ccc2n1C/C(F)=C/CN.Cl`, the “fold change (FC)” value worked out at 1.2 in series [1] and 1.1 in series [2]. In addition, the IC50 in series [3] was 126 nM; in series [4], 3160 nM.

Consider `CN(C)S(=O)(=O)c1ccc(-c2ccn(C/C(F)=C/CN)c2)cc1.Cl`, for which the “fold change (FC)” value in series [1] is listed as more than 4. For the same molecule, the IC50 is 251 nM in series [3] and 794 nM in series [4].

For `CN(C)S(=O)(=O)c1cccc(-c2ccn(C/C(F)=C/CN)c2)c1.Cl`, the “fold change (FC)” value in series [1] is recorded as more than 4. Moreover, the IC50 in series [3] was 100 nM; in series [4] it was 2000 nM.

Consider `CC(C)(C)c1ccc(OCc2cn(C/C(F)=C/CN)nn2)cc1`, for which the IC50 in series [3] was 794 nM; in series [4], 501 nM.
